Active and inactive are the calls of the source.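 The calls were made as follows, unless noted: active = viability at or under a set limit in both replicates, limit being median viability minus 3 SD (cut at about 48% in these data, passing the limit was not always enough); inconclusive = at or under the limit in just one replicate; inactive = at or above the limit in both replicates.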
What was measured:
[1] = reducers of endogenous Her2 protein level, primary screen, SKBR3 breast tumor cells, AlphaScreen, ATP viability (AID 461;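 active = Her2 level under about 52% in both replicate screens, with viability over 70% of control, limit read from the data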;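 as to Her2 level: lower value means less Her2 protein in the cells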;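 as to viability: percent of carrier control wells set as 100% viability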); settings: 18-24 h, measured here: SKBR3 viability, ATP luminescence, at 10 µM
[2] = molecular target: Receptor tyrosine-protein kinase erbB-2 (Homo sapiens) (UniProt P04626); experiment: as above; settings: 18-24 h, at 10 µM, stronger effect = lower value
Receptor tyrosine-protein kinase erbB-2 (Homo sapiens), sequence (P04626 whole entry, looked up): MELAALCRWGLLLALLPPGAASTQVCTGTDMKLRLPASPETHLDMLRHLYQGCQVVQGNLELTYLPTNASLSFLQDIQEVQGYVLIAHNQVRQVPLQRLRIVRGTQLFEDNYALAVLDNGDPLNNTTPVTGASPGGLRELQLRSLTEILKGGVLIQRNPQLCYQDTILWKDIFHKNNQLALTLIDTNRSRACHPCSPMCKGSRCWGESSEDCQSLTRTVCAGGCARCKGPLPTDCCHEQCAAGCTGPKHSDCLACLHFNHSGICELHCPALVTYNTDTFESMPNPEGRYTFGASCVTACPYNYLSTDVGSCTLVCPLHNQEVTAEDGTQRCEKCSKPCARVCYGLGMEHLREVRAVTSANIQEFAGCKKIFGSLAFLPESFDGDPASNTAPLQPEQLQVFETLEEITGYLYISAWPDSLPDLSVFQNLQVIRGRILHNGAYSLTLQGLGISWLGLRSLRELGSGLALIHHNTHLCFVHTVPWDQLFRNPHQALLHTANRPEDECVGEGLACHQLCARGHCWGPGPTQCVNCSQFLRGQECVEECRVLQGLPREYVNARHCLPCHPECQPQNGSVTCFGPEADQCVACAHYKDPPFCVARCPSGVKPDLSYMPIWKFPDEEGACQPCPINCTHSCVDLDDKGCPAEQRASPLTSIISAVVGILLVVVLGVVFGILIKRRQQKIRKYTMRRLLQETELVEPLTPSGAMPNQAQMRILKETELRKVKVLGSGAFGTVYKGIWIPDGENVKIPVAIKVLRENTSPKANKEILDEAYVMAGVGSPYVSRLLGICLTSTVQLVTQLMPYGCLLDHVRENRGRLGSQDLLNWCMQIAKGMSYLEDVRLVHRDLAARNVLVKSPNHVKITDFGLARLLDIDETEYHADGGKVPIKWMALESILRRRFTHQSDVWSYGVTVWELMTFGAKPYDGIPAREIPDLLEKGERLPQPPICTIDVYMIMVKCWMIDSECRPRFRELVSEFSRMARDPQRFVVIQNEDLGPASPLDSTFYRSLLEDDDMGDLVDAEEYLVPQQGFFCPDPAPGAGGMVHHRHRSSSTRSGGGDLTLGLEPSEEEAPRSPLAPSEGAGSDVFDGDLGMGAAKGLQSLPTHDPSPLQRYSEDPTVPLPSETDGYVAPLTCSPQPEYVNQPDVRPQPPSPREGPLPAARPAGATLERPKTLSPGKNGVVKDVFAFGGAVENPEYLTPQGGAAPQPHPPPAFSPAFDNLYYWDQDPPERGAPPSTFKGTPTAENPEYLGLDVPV

[3] = SK-BR-3 cell growth inhibitors, pilot screen, 24 h, human (AID 572;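 active = viability at or below 10% of carrier control in both of two separate runs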;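 also: compound exposure lasted between 18 and 24 h rather than exactly 24 h; 100% = carrier-treated control wells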); settings: SK-BR-3 viability, CellTiter-Glo luminescence, at 10 µM, stronger effect = lower value
[4] = HUVEC growth inhibition – cell-based, human, primary screen (AID 575;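 active = viability at or below 30% in both replicate assays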;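 also: 100% = median of untreated cell wells with 0.1% DMSO on each plate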); settings: HUVEC proliferation, CellTiter-Glo luminescence, 72 h; at 10 µM; stronger effect = lower value
In short: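 Test system: HUVEC primary cells. Quantity: 1250 endothelial cells in each well. Dosing: single-point 10 µM, DMSO 0.1% final. Incubation: 72 h treatment at 37 °C. Measured by: CTG luminescence. Control set: DMSO cell controls and MePR drug controls. Plate: collagen-coated 384-well format.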

[5] = growth inhibitors of H69AR lung tumor, primary screen, human, duplicate replicates (AID 580); settings: H69AR lung tumor cells viability, ATP luminescence, 72 h; at 10 µM; stronger effect = lower value;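 also: 100% = mean luminescence of untreated wells and 0% = no signal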
[6] = reversal of MRP1-mediated doxorubicin resistance, pilot screen, H69AR cells, doxorubicin co-treatment (AID 601;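 active = viability loss from added drug above about 55%, and viability with drug at most 40%, in both replicates, limit read from the data, passing the limit was not always enough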); settings: CellTiter-Glo, 72 h, at 10 µM; for differential viability (reversal): stronger effect = higher value
[7] = 384-well plate pilot, post-Golgi transport modulator project, inhibition of yeast transport mutant growth (AID 636; in the data active = inhibition above about 31%); settings: absorbance 615 nm, about 18 h, stronger effect = higher value
[8] = growth suppression of yeast trafficking mutant, preliminary HTS, modulators of trafficking downstream of Golgi apparatus project, 1536-format plate, OD 615 nm (AID 637; in the data active = inhibition above about 30%); settings: yeast transport mutant growth, absorbance 615 nm, 18 h; stronger effect = higher value
[9] = H69AR cells + 2 uM doxorubicin, measured here: viability with 2 uM doxorubicin, stronger effect = lower value
[10] = H69AR cells, compound alone cytotoxicity

Compound | viability [1] [%] | Her2 level [2] | viability [3] | viability [4] | viability [5] | differential viability (reversal) ([6]; H69AR cells + 2 uM doxorubicin) | viability [6, 9] [%] | viability [6, 10] [%] | inhibition [7] | inhibition [8]
c1ccc(CNc2ccc3c(c2)ncn3C2CCCCC2)nc1 | 97 | 107% (inactive) | 97% (inactive) | 96% (inactive) | 96.8% (inactive) | 2.95% (inactive) | 93.8 | 96.8 | -1.05% (inactive) | -2.73% (inactive)
O=C(Cn1cnc2c(nnn2-c2ccc(F)cc2)c1=O)N1CCCc2ccccc21 | 101 | 117% (inactive) | 101% (inactive) | 90.5% (inactive) | 103% (inactive) | 16.3% (inactive) | 86.6 | 103 | -9.59% (inactive) | -2.7% (inactive)
Cc1ccc(C)c(NC(=O)c2ccc3c(c2)N(Cc2ccc(F)cc2)C(=O)CS3=O)c1 (stereo not given) | 85.5 | 102% (inactive) | 85.5% (inactive) | 95.2% (inactive) | 97.1% (inactive) | 3.96% (inactive) | 93.1 | 97.1 | -1.6% (inactive) | -0.66% (inactive)
COCCSc1ccccc1C(=O)Nc1nncs1 | 88 | 102% (inactive) | 88% (inactive) | 96.2% (inactive) | 92.5% (inactive) | 3.37% (inactive) | 89.2 | 92.5 | -4.73% (inactive) | 2.22% (inactive)
CCOC(=O)CNC(=O)CSc1nc(N)cc(N)n1 | 92 | 96% (inactive) | 92% (inactive) | 113% (inactive) | 96.7% (inactive) | 0.07% (inactive) | 96.6 | 96.7 | -4.27% (inactive) | -9.84% (inactive)
CCC(C)(C(=O)NC1CCCCC1)N(Cc1ccco1)C(=O)c1ccc2c(c1)OCO2 (stereo not given) | 92.5 | 89% (inactive) | 92.5% (inactive) | 82.3% (inactive) | 83.4% (inactive) | 3.06% (inactive) | 80.3 | 83.4 | -1.82% (inactive) | -7.05% (inactive)
Cc1ccc(CSC2=NCCN2C(=O)C2CC2)cc1 | 100 | 88% (inactive) | 100% (inactive) | 83.3% (inactive) | 97% (inactive) | 10.7% (inactive) | 86.3 | 97 | -8.11% (inactive) | 8.57% (inactive)
COc1cc(S(=O)(=O)N2CCC(N3CCCCC3)CC2)ccc1-n1cnnn1 | 92.5 | 108% (inactive) | 92.5% (inactive) | 98.3% (inactive) | 98% (inactive) | 8.69% (inactive) | 89.3 | 98 | -3.78% (inactive) | -6.35% (inactive)
O=c1c2cc(N3CCOCC3)ccc2[nH]c(=S)n1CCCN1CCCC1 | 89 | 78% (inactive) | 89% (inactive) | 86% (inactive) | 100% (inactive) | 14.6% (inactive) | 85.4 | 100 | -5.41% (inactive) | 6.89% (inactive)
O=C(Nc1cccnc1)c1ccc2c(c1)OCO2 | 119 | 121% (inactive) | 119% (inactive) | 99.6% (inactive) | 97.7% (inactive) | 13.8% (inactive) | 83.9 | 97.7 | -5.33% (inactive) | 9.84% (inactive)
CCC(C)(C(=O)NC1CCCC1)N(C(=O)c1cnccn1)c1c(C)n(C)n(-c2ccccc2)c1=O (stereo not given) | 97 | 124% (inactive) | 97% (inactive) | 94.4% (inactive) | 91.4% (inactive) | 0.145% (inactive) | 91.2 | 91.4 | 2.34% (inactive) | -7.38% (inactive)
CC(NC(=O)COc1ccc(Br)cc1)C(=O)O (stereo not given) | 108 | 114% (inactive) | 108% (inactive) | 104% (inactive) | 91.8% (inactive) | 4.2% (inactive) | 87.6 | 91.8 | -3.64% (inactive) | -2.33% (inactive)
Cc1coc2cc3oc(=O)c4c(c3cc12)CCC4 | 111 | 81.5% (inactive) | 111% (inactive) | 85.1% (inactive) | 104% (inactive) | 6.42% (inactive) | 97.2 | 104 | -2.7% (inactive) | -2.86% (inactive)
CC(=O)Nn1c(C)nnc1-n1nc(C)cc1C | 126 | 112% (inactive) | 126% (inactive) | 77.5% (inactive) | 97.8% (inactive) | 4.38% (inactive) | 93.4 | 97.8 | -1.95% (inactive) | -1.64% (inactive)
COc1cc(=O)[nH]c(SCc2c(F)c(F)c(F)c(F)c2F)n1 | 95 | 95.5% (inactive) | 95% (inactive) | 94% (inactive) | 91.5% (inactive) | -1.69% (inactive) | 93.2 | 91.5 | -5.6% (inactive) | -10% (inactive)
CCC(C)NC(=O)C1(C)CCC(=O)N1CCc1ccc(OC)c(OC)c1 (stereo not given) | 104 | 95% (inactive) | 104% (inactive) | 95.4% (inactive) | 86.1% (inactive) | -8.14% (inactive) | 94.2 | 86.1 | -1.04% (inactive) | -1.27% (inactive)

Compound | viability [1] [%] | Her2 level [2] | viability [3] | viability [4] | viability [5] | differential viability (reversal) ([6]; H69AR cells + 2 uM doxorubicin) | viability [6, 9] [%] | viability [6, 10] [%] | inhibition [7] | inhibition [8]
CCOC(=O)C1=C(C)NC(C)=C(C(=O)OCC)C1C(=O)OC1CCOC1=O (stereo not given) | 104 | 85% (inactive) | 104% (inactive) | 87.5% (inactive) | 93.8% (inactive) | 2.32% (inactive) | 91.4 | 93.8 | -5.27% (inactive) | 0.95% (inactive)
c1coc(-c2nnc(NC3=NCCC3)o2)c1 | 100 | 94% (inactive) | 100% (inactive) | 97.2% (inactive) | 98.7% (inactive) | 11.4% (inactive) | 87.3 | 98.7 | -5.34% (inactive) | -10.2% (inactive)
S=c1[nH]nc(-c2cccc(Br)c2)o1 | 91 | 130% (inactive) | 91% (inactive) | 88.2% (inactive) | 96.1% (inactive) | 3.51% (inactive) | 92.6 | 96.1 | -1.58% (inactive) | -8.83% (inactive)
CCOc1ccc2nc(SCC#N)c(C#N)cc2c1 | 93 | 106% (inactive) | 93% (inactive) | 104% (inactive) | 100% (inactive) | 16.1% (inactive) | 84 | 100 | -3.2% (inactive) | -0.32% (inactive)
c1ccc(-n2nnnc2OCCOc2nnnn2-c2ccccc2)cc1 | 92 | 106% (inactive) | 92% (inactive) | 82.2% (inactive) | 80.4% (inactive) | -6.12% (inactive) | 86.5 | 80.4 | -2.24% (inactive) | 9.18% (inactive)
C=CCNS(=O)(=O)c1ccc2nsnc2c1 | 102 | 109% (inactive) | 102% (inactive) | 87.8% (inactive) | 100% (inactive) | -1.67% (inactive) | 102 | 100 | 0.27% (inactive) | -2.1% (inactive)
CC(=O)N1C(=O)C2(Nc3ccccc3N2)c2ccccc21 | 110 | 95.5% (inactive) | 110% (inactive) | 104% (inactive) | 97.6% (inactive) | 9.47% (inactive) | 88.1 | 97.6 | -7.16% (inactive) | -9.5% (inactive)
CCn1c(=O)cc(OCC(=O)Nc2cc(C)ccn2)c2ccccc21 | 80 | 77% (inactive) | 80% (inactive) | 73.9% (inactive) | 86.4% (inactive) | -3.33% (inactive) | 89.7 | 86.4 | -2.89% (inactive) | -0.55% (inactive)
CCOC(=O)c1[nH]c(C)c(C(=O)NCc2ccccn2)c1C | 134 | 115% (inactive) | 134% (inactive) | 83.4% (inactive) | 102% (inactive) | 4.79% (inactive) | 96.8 | 102 | -5.07% (inactive) | 9.37% (inactive)
O=C(C1CCN(c2nnnn2-c2ccccc2)CC1)N1CCN(c2ccccc2)CC1 | 106 | 87.5% (inactive) | 106% (inactive) | 85.6% (inactive) | 79% (inactive) | 1.51% (inactive) | 77.5 | 79 | -5.27% (inactive) | 5.08% (inactive)
Cn1c(-c2ccccc2)cc(=O)c2ccccc21 | 98.5 | 109% (inactive) | 98.5% (inactive) | 102% (inactive) | 96.6% (inactive) | -6.83% (inactive) | 103 | 96.6 | -1.43% (inactive) | -2.13% (inactive)
COc1ccccc1Nc1nc(N)nc(CSc2nccc(C)n2)n1 | 99 | 90.5% (inactive) | 99% (inactive) | 107% (inactive) | 91% (inactive) | 5.23% (inactive) | 85.7 | 91 | -3.82% (inactive) | 0% (inactive)
CCOC(=O)CSc1nc2cc(C(=O)NCc3ccco3)ccc2c(=O)n1C1CCCCC1 | 112 | 83.5% (inactive) | 112% (inactive) | 91.7% (inactive) | 89.8% (inactive) | 2.55% (inactive) | 87.3 | 89.8 | -4.53% (inactive) | 0.33% (inactive)
COC(=O)CC1SCCNC1=O (stereo not given) | 92 | 94% (inactive) | 92% (inactive) | 103% (inactive) | 95.6% (inactive) | 5.06% (inactive) | 90.6 | 95.6 | 5.87% (inactive) | 23.7% (inactive)
O=C(CCOc1ccccc1)NCc1ccccc1 | 122 | 102% (inactive) | 122% (inactive) | 89.9% (inactive) | 89.6% (inactive) | -0.41% (inactive) | 90 | 89.6 | 4.03% (inactive) | 28.9% (inactive)
